The values below come from PMC4480188 (Experimental parasitology, 2015).

Values joined by “and” are separate entries in the source; they are usually repeats but may differ in a detail not shown here. Identical values can stand only once. “Also recorded” adds a separate entry of the source. Like-named read-outs stand apart in the source and are kept apart here. Marks after values point to notes of the source that are not given here.

As usually defined, the IC50 is the midpoint of a concentration-inhibition curve.

In assay [1] the test system is human metastatic melanoma UACC 903 cells. The settings on record: read-out: IC50, UACC 903 cells; MTS assay, ± SEM; ref Robertson et al. (2014); cited from earlier work. (Formazan colour is commonly taken as a measure of viable cells.)
For assay [2], the system named is human normal skin fibroblast FF 2441 cells. Conditions: read-out: IC50, FF 2441 cells; MTS assay, ± SEM; ref Robertson et al. (2014); cited from earlier work.
In assay [3] the test system is P. falciparum 3D7. Briefly: Antimalarial activity by SYBR Green assay. The class given is cell-based, Plasmodium falciparum. Conditions: for IC50: mean of three independent experiments ± SEM; for Antimalarial activity: summary of IC50 results.
Assay [4] concerns P. falciparum 3D7 parasites (asexual stage, ring stage). It is filed as cell-based, Plasmodium falciparum. The settings on record: for Antimalarial activity, ranking among the three compounds tested: 2.5-20 μM, 24-72 h, microscopy. The essentials:
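Sorbitol-synchronized P. falciparum 3D7 in human erythrocytes (37 °C, 5% O2/5% CO2/90% N2) was treated at ring stage (8–10 h post-invasion, 4–6% parasitemia) with 2.5, 5, 10 or 20 μM test compound, or left untreated. Aliquots were taken at 24, 48 and 72 h for Giemsa-stained thin smears. Percent parasitemia and stage (rings, trophozoites, schizonts) were scored by light microscopy.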

In assay [5] the test system is P. falciparum gametocytes. The class given is cell-based, Plasmodium falciparum. Conditions: 48 h. An outline of the steps: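 Gametocytes came from P. falciparum cultured continuously for 6–8 weeks at >10% parasitemia, with weekly sorbitol synchronization, in human erythrocytes at 37 °C under 5% O2/5% CO2/90% N2. Gametocyte cultures were exposed to test compound at 10 or 20 μM for 48 h alongside untreated controls. Giemsa-stained smears of culture pellets were then examined by light microscopy for gametocyte morphology.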

Setting [6] is: 2.5 μM, 48 h, treated at ring stage.
Setting [7] is: 2.5 μM, 72 h, treated at ring stage.
Setting [8] is: 5 μM, 24 h, treated at ring stage.
The mark [9] stands for this setting: 5 μM, 48 h, treated at ring stage.
The mark [10] stands for this setting: 5 μM, 72 h, NVP = no viable parasites.
Setting [11] is: 10 μM, 24 h, treated at ring stage.
The mark [12] stands for this setting: 10 μM, 48 h, ring-stage (R) parasites.
Where [13] appears, read: 10 μM, 72 h, NVP = no viable parasites.
Setting [14] is: 20 μM, 24 h, NVP = no viable parasites.
Setting [15] is: 20 μM, 48 h, ring-stage (R) parasites, NVP = no viable parasites.
Where [16] appears, read: 20 μM, 72 h, NVP = no viable parasites.
Where [17] appears, read: up to 20 μM, 48 h, ring stage treated.

With `CC(C)c1ccc2c(c1)CC[C@H]1[C@](C)(CNC(c3ccccc3)(c3ccccc3)c3ccccc3)CCC[C@]21C` [2f], the IC50 in assay [1] is > 100 µM; in assay [2], > 100 µM; in assay [3] (read-out: IC50, 3D7, 72 h), ~90.6 µM and 90.6 µM. Also, the “Inhibition of parasite growth” value in assay [3] (20 μM, 72 h) was “not inhibitory”.

For the compound `CCC(=O)NCC1(C)CCCC2(C)c3ccc(C(C)C)cc3CCC12` (stereo not drawn) [2c, N-dehydroabietylpropionamide], the IC50 is 89.4 ± 3.3 µM in assay [1]; > 100 µM in assay [2]; 13.3 ± 0.44 µM in assay [3] (read-out: IC50, 3D7, 72 h). For the same compound, in assay [3] (20 μM, 72 h), the “Inhibition of parasite growth” value is given as “complete inhibition”. Further, the “Antimalarial activity” value in assay [3] is “good to excellent antimalarial activity”.

With `CC(C)C1=CC2=CC[C@@H]3[C@](C)(CCC[C@@]3(C)C(=O)O)[C@H]2CC1` [compound 3, abietic acid], the “Percent parasitemia and parasite growth stage” value is 21.6 ± 1.0 (R) % in assay [4] (setting [6]); 20.6 ± 1.2 (T) % in assay [4] (setting [7]); 6.0 ± 0.3 (T) % in assay [4] (setting [8]); 22.0 ± 1.3 (R) % in assay [4] (setting [9]); 20.6 ± 0.4 (T) % in assay [4] (setting [10]); 5.7 ± 0.3 (T) % in assay [4] (setting [11]). In addition, the “Percent parasitemia and parasite growth stage” value was 22.3 ± 0.6 (R) % in assay [4] (setting [12]); 20.0 ± 0.2 (T) % in assay [4] (setting [13]); 5.9 ± 0.4 (T) % in assay [4] (setting [14]); 20.6 ± 0.9 (R) % in assay [4] (setting [15]); 15.1 ± 0.3 (T) % in assay [4] (setting [16]). Besides, the “Effect on parasite growth” value is on record as “noticeably inhibit parasite growth” in assay [4] (20 μM, second life cycle); “no effect on parasite growth” in assay [4] (2.5, 5, and 10 μM, 72 h culturing period). The “Antimalarial activity, ranking among the three compounds tested” value in assay [4] was “negligibly active”. Moreover, the IC50 was > 100 µM in assay [1]; > 100 µM in assay [2]; ~82 µM in assay [3] (Plasmodium falciparum, 3D7, 72 h, read-out: IC50, 3D7, 72 h). Besides, the “Gametocidal effect” value in assay [5] (10 and 20 μM) is “no activity; also recorded: no effect on gametocytes”. The “Inhibition of parasite growth” value in assay [3] (setting [17]) is given as “negligible activity”.

On to `CC(C)c1ccc2c(c1)CC[C@H]1[C@](C)(CN)CCC[C@]21C` [compound 1, dehydroabietylamine], for which the “Percent parasitemia and parasite growth stage” value in assay [4] (setting [6]) is on record as 10.3 ± 1.3 (R) %; in assay [4] (setting [7]), 9.1 ± 0.5 (T) ^b %; in assay [4] (setting [8]) it was 5.5 ± 0.3 (T) %; in assay [4] (setting [9]), 6.1 ± 1.5 (T, S, R) %; in assay [4] (setting [10]), “NVP”; in assay [4] (setting [11]), 3.3 ± 0.3 (T) %. Also, the “Percent parasitemia and parasite growth stage” value in assay [4] (10 μM, 48 h, ring-stage (R) parasites, listed as Dehydroabietylamine) is 2.5 ± 0.2%; in assay [4] (10 μM, 48 h, ring-stage (R) parasites, listed as dehydroabietylamine), ~ 2.5%; in assay [4] (setting [13]) it was “NVP”; in assay [4] (setting [14]), “NVP^c”; in assay [4] (setting [15]), “NVP”; in assay [4] (setting [16]), “NVP”. Besides, the “Parasites developed into trophozoites” value in assay [4] (10 μM, 24 h treatment) is recorded as ~ 60%. The “Remaining trophozoites still at the trophozoite and schizont stages, unhealthy” value in assay [4] (10 μM, 48 h) is on record as ~ 73%. In addition, the “Trophozoites matured into healthy schizonts” value in assay [4] (10 μM, by 48 h) is ~ 27%. For the same compound, the “Effect on parasite development” value in assay [4] (20 μM, 24 h) is “completely inhibited parasite development into trophozoites”. In addition, in assay [4], the “Antimalarial activity, ranking among the three compounds tested” value is “most active”. Also, the concentration for half-maximal inhibition (IC50) in assay [1] is 1.4 ± 0.24 µM; in assay [2] it was 8.9 ± 0.68 µM; in assay [3] (read-out: IC50, 3D7, 72 h), 1.8 ± 0.22 µM. Also, the “Gametocidal effect” value was “gametocytes shrunk and condensed into non-viable, rounded condensed bodies” in assay [5] (10 μM); “completely lysed gametocytes” in assay [5] (20 μM). The “Inhibition of parasite growth” value in assay [3] (setting [17]) is recorded as “efficiently inhibited parasite growth in a dose dependent manner”.

Consider `CC(C)C1=CC2=CC[C@H]3[C@](C)(CN)CCC[C@]3(C)[C@H]2CC1` [4d, abietylamine], for which the “Percent parasitemia and parasite growth stage” value in assay [4] (setting [6]) is 20.4 ± 1.3 (R) %; in assay [4] (setting [7]), 10.0 ± 0.5 (T) %; in assay [4] (setting [8]) it was 6.0 ± 0.4 (T) %; in assay [4] (setting [9]), 16.1 ± 1.5 (R) %; in assay [4] (setting [10]), 9.0 ± 0.4 (T) ^b %; in assay [4] (setting [11]), 4.3 ± 0.4 (T) %. For the same compound, the “Percent parasitemia and parasite growth stage” value is 10.1 ± 0.6% in assay [4] (setting [12]); 8.3 ± 0.1 (T) ^b % in assay [4] (setting [13]); 3.7 ± 0.3 (T) % in assay [4] (setting [14]); 2.4 ± 0.5% in assay [4] (20 μM, 48 h, ring-stage (R) parasites, NVP = no viable parasites, listed as Abietylamine); ~ 2.4% in assay [4] (20 μM, 48 h, ring-stage (R) parasites, NVP = no viable parasites, listed as abietylamine); “NVP ^b” in assay [4] (setting [16]). Besides, the “Inhibition of parasite growth” value in assay [4] (2.5 μM, by 72 h) is listed as “about 50%”. The “Parasites developed into trophozoites” value in assay [4] (20 μM, 24 h period) is recorded as ~ 60%. Moreover, the “Parasites at the trophozoite and schizont stages” value in assay [4] (20 μM, 48 h, share of those that developed into trophozoites) was ~ 45%. Further, the “Effect on parasites” value in assay [4] (20 μM, by 72 h) is listed as “completely killed the parasites”. In addition, in assay [4], the “Antimalarial activity, ranking among the three compounds tested” value is on record as “moderately active”. Further, the IC50 in assay [1] is 2.1 ± 0.25 µM; in assay [2] it was 8.3 ± 0.41 µM; in assay [3] (read-out: IC50, 3D7, 72 h), 8.2 ± 0.48 µM.

In the case of `CC(C)c1ccc2c(c1)CCC1C(C)(CNC(=O)c3ccccc3)CCCC21C` (stereo not drawn) [2d, N-dehydroabietylbenzamide], the IC50 is > 100 µM in assay [1]; > 100 µM in assay [2]; 0.36 ± 0.13 µM in assay [3] (read-out: IC50, 3D7, 72 h). The “Antimalarial activity” value in assay [3] is reported as “good to excellent antimalarial activity; also recorded: most potent antimalarial activity”.
